Reference: PubChem BioAssay
Active and inactive are the calls of the source.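 How the source made its calls, unless noted: active means viability at or below 10% of carrier control in both of two separate runs; inconclusive means viability at or below 10% in only one of the two runs; inactive means the rest.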

What was measured:
[1] = Her2 expression decrease, cell viability multiplex – SKBR3 breast tumor cells, AlphaScreen, ATP viability, primary screen (AID 461;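 active means Her2 level under about 52% in both replicate screens, with viability over 70% of control, limit read from the data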;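 on Her2 level: lower value means less Her2 protein in the cells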;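 on viability: percent of carrier control wells set as 100% viability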); conditions: SKBR3 Her2 protein level, 18-24 h, measured here: SKBR3 viability, ATP luminescence, at 10 µM
[2] = biological target: Receptor tyrosine-protein kinase erbB-2 (Homo sapiens) (UniProt P04626); assay: as above; conditions: 18-24 h, at 10 µM, stronger effect = lower value
Sequence of Receptor tyrosine-protein kinase erbB-2 (Homo sapiens) (P04626 whole entry, looked up): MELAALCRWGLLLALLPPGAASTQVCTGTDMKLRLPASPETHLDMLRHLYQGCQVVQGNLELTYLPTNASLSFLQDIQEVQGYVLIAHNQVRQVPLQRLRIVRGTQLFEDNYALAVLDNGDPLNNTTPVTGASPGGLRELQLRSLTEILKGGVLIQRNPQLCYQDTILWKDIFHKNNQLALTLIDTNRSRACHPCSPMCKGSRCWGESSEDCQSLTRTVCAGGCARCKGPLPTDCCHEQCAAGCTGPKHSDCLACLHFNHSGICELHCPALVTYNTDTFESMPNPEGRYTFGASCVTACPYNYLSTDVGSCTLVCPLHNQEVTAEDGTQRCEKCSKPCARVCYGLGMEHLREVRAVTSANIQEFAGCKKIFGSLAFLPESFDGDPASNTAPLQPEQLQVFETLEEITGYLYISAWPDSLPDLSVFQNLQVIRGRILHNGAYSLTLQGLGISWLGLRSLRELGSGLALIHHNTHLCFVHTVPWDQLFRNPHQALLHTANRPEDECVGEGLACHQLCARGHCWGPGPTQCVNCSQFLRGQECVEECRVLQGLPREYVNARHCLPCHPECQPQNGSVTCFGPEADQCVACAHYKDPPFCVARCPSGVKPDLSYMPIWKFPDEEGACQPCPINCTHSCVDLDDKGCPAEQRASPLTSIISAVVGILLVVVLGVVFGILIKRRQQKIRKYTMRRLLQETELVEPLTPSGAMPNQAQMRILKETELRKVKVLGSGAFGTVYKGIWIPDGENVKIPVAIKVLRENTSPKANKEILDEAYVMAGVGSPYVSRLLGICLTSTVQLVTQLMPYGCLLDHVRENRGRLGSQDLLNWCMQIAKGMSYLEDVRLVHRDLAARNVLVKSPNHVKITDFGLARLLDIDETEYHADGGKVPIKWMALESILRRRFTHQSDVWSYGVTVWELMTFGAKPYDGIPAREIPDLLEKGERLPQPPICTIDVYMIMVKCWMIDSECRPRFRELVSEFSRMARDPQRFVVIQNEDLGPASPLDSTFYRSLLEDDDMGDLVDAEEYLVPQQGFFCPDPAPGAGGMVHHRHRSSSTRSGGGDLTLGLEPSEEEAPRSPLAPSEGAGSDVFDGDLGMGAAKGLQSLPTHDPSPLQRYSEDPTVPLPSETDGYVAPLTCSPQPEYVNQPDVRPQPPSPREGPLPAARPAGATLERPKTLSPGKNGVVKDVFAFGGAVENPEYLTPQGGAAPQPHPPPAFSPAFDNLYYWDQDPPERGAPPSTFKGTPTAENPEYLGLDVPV

[3] = reduced viability of SK-BR-3 breast cancer cells – cell-based, 24 h, human, pilot screen (AID 572); conditions: SK-BR-3 viability, CellTiter-Glo luminescence, at 10 µM, stronger effect = lower value;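 further: compound exposure lasted between 18 and 24 h rather than exactly 24 h; 100% = carrier-treated control wells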
[4] = HUVEC growth inhibition – cell-based, human, primary screen (AID 575;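 active means viability at or below 30% in both replicate assays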;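 further: 100% = median of untreated cell wells with 0.1% DMSO on each plate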); conditions: HUVEC proliferation, CellTiter-Glo luminescence, 72 h; at 10 µM; stronger effect = lower value
Procedure, shortened: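 material = primary HUVEC, no more than 12 passages | input = 1250 cells per well | controls = vehicle and MePR control wells | measured by = CTG luminescence | times = 72 h compound incubation | format = collagen-coated 384-well format | read-out = % viability vs DMSO wells | doses = single 10 µM dose, 0.1% DMSO, from 5x medium stock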

[5] = H69AR cell proliferation blockers – human, duplicate replicates, primary screen (AID 580;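 active means viability at or under a set limit in both replicates, limit being median viability minus 3 SD, cut at about 48% in these data, passing the limit was not always enough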;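 further: 100% = mean luminescence of untreated wells and 0% = no signal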); conditions: H69AR lung tumor cells viability, ATP luminescence, 72 h; at 10 µM; stronger effect = lower value
[6] = MRP1 drug-resistance reversers in H69AR cells – cell-based, doxorubicin co-treatment, pilot screen (AID 601;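 active means viability loss from added drug above about 55%, and viability with drug at most 40%, in both replicates, limit read from the data, passing the limit was not always enough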); conditions: CellTiter-Glo, 72 h, at 10 µM; for differential viability (reversal): stronger effect = higher value
[7] = yeast transport mutant growth inhibition pilot in 384-well plates, post-Golgi transport modulator project (AID 636; in the data active means inhibition above about 31%); conditions: absorbance 615 nm, about 18 h, stronger effect = higher value
[8] = growth suppression of yeast trafficking mutant, preliminary HTS, modulators of trafficking downstream of Golgi apparatus project, 1536-format plate, OD 615 nm (AID 637; in the data active means inhibition above about 30%); conditions: yeast transport mutant growth, absorbance 615 nm, 18 h; stronger effect = higher value
[9] = H69AR cells + 2 uM doxorubicin, measured here: viability with 2 uM doxorubicin, stronger effect = lower value
[10] = H69AR cells, compound alone cytotoxicity

SMILES | viability [1] | Her2 level [2] | viability [3] | viability [4] | viability [5] | differential viability (reversal) ([6]; H69AR cells + 2 uM doxorubicin) | viability [6, 9] | viability [6, 10] | inhibition [7] | inhibition [8]
COc1ccc(N2C(=O)C3C4C=CC(C4)C3C2=O)nn1 (stereo not given) | 104% | 106% (inactive) | 104% (inactive) | 99.6% (inactive) | 99.2% (inactive) | 17.4% (inactive) | 81.8% | 99.2% | -0.91% (inactive) | -4.59% (inactive)
CCOC(=O)CCNC(=O)Nc1ccc2nc(C)n(Cc3ccccc3Cl)c(=O)c2c1 | 87% | 110% (inactive) | 87% (inactive) | 92.9% (inactive) | 94.9% (inactive) | 7.92% (inactive) | 87% | 94.9% | -0.92% (inactive) | 1.67% (inactive)
Cc1ccc(CCNC(=O)C2CCN(S(=O)(=O)c3cccc4nsnc34)CC2)cc1 | 93.5% | 108% (inactive) | 93.5% (inactive) | 107% (inactive) | 95.6% (inactive) | -3.61% (inactive) | 99.2% | 95.6% | 2.13% (inactive) | 0.33% (inactive)
CC(C)Oc1ccc(C2C(C(=O)c3ccco3)=C(O)C(=O)N2CCCN(C)C)cc1 (stereo not given) | 89% | 99.5% (inactive) | 89% (inactive) | 118% (inactive) | 110% (inactive) | 8.15% (inactive) | 102% | 110% | -1.18% (inactive) | 8.2% (inactive)
c1ccc2c(c1)nc(-c1ccncc1)n1nnnc21 | 96.5% | 99.5% (inactive) | 96.5% (inactive) | 93.5% (inactive) | 93.2% (inactive) | 8.75% (inactive) | 84.4% | 93.2% | -6% (inactive) | -0.16% (inactive)
COc1ccc(CCNc2oc(-c3ccccc3OC)nc2C#N)cc1 | 88% | 106% (inactive) | 88% (inactive) | 86.4% (inactive) | 95.2% (inactive) | 0.34% (inactive) | 94.8% | 95.2% | -1.43% (inactive) | -11% (inactive)
O=C(Nc1ccc2c(c1)OCO2)C(c1ccccc1)N1CCC2(CC1)OCCO2 (stereo not given) | 96.5% | 101% (inactive) | 96.5% (inactive) | 82.6% (inactive) | 96.3% (inactive) | 7.72% (inactive) | 88.6% | 96.3% | -3.78% (inactive) | 14.9% (inactive)
CCN(CC)S(=O)(=O)c1ccc(C(=O)N2CCN=C2SCc2cccnc2)cc1 | 82.5% | 95.5% (inactive) | 82.5% (inactive) | 79.7% (inactive) | 84.5% (inactive) | -3.98% (inactive) | 88.5% | 84.5% | -3.38% (inactive) | -3.02% (inactive)
CCOc1cc(C2/C(=C(/O)c3ccc(OC(C)C)cc3)C(=O)C(=O)N2CCCOC)ccc1O (stereo not given) | 91.5% | 83.5% (inactive) | 91.5% (inactive) | 103% (inactive) | 99.1% (inactive) | 1.7% (inactive) | 97.4% | 99.1% | 1.82% (inactive) | 3.17% (inactive)
O=C(CSc1nnc(-c2cnccn2)n1Cc1ccco1)c1ccc(Cl)cc1 | 90% | 81% (inactive) | 90% (inactive) | 105% (inactive) | 80.7% (inactive) | -2.83% (inactive) | 83.5% | 80.7% | -0.78% (inactive) | 6.5% (inactive)
Cc1nc(NC2=NCN(CCN3CCOCC3)CN2)nc2c(C)cccc12 | 114% | 91.5% (inactive) | 114% (inactive) | 77.3% (inactive) | 95.2% (inactive) | -12.6% (inactive) | 108% | 95.2% | -2.11% (inactive) | -7.33% (inactive)
CC(=O)NC1(C(F)(F)F)NC(=O)N(CC(C)C)C1=O (stereo not given) | 103% | 109% (inactive) | 103% (inactive) | 91.1% (inactive) | 102% (inactive) | 18.8% (inactive) | 83.6% | 102% | -2.3% (inactive) | -0.66% (inactive)
Cc1nnc(SCC(=O)NC(C)(C)C)n1CCc1ccccc1 | 93.5% | 92.5% (inactive) | 93.5% (inactive) | 105% (inactive) | 95.6% (inactive) | 4.22% (inactive) | 91.4% | 95.6% | -6.53% (inactive) | 5.65% (inactive)
Cc1cc(S(=O)(=O)n2cnc3ccccc32)c(C)cc1Cl | 86.5% | 120% (inactive) | 86.5% (inactive) | 99.1% (inactive) | 102% (inactive) | 9.41% (inactive) | 92.4% | 102% | -3.42% (inactive) | -3.97% (inactive)
O=C(CN1C(=O)COCC1=O)N1CCOCC1 | 91% | 86.5% (inactive) | 91% (inactive) | 104% (inactive) | 96.9% (inactive) | -0.64% (inactive) | 97.5% | 96.9% | 0.26% (inactive) | 0% (inactive)
COC(=O)c1ccc(C(=O)OC)c(NC(=O)Nc2ccc3c(c2)OCO3)c1 | 86.5% | 106% (inactive) | 86.5% (inactive) | 89.1% (inactive) | 92.7% (inactive) | -2.65% (inactive) | 95.4% | 92.7% | -0.78% (inactive) | -9.67% (inactive)
COc1cccc(OCCn2ccnc2)c1 | 90.5% | 104% (inactive) | 90.5% (inactive) | 89.6% (inactive) | 89.4% (inactive) | -3.7% (inactive) | 93.1% | 89.4% | -4.93% (inactive) | -9.21% (inactive)
CCOc1cc(C2NC(=O)N(C)C(C)=C2C(=O)OC)cc(Br)c1O (stereo not given) | 112% | 79.5% (inactive) | 112% (inactive) | 69.9% (inactive) | 93.8% (inactive) | 21.3% (inactive) | 72.6% | 93.8% | -4.73% (inactive) | 4.44% (inactive)
CC1c2nc3ccccc3n2C(CC(=O)NCc2ccccn2)C(=O)N1Cc1ccccc1 (stereo not given) | 110% | 72% (inactive) | 110% (inactive) | 96.3% (inactive) | 92.8% (inactive) | 7.24% (inactive) | 85.5% | 92.8% | -1.58% (inactive) | 1.59% (inactive)
CCCN1C(=O)c2cc(C(=O)O)ccc2C1O (stereo not given) | 113% | 100% (inactive) | 113% (inactive) | 90.1% (inactive) | 103% (inactive) | 18.7% (inactive) | 84.1% | 103% | -1.07% (inactive) | 1.48% (inactive)
CC1CCCN(C(=O)CN2CCN(C(=O)c3ccco3)CC2)C1 (stereo not given) | 95.5% | 89.5% (inactive) | 95.5% (inactive) | 91.2% (inactive) | 93.2% (inactive) | 11.7% (inactive) | 81.6% | 93.2% | -4.13% (inactive) | -1.8% (inactive)
COC(=O)C1=CN(C)C=C(C(=O)OC)C1c1ccc(O)c(OC)c1 | 96.5% | 98% (inactive) | 96.5% (inactive) | 88.1% (inactive) | 100% (inactive) | 6.83% (inactive) | 93.4% | 100% | -3.16% (inactive) | 4% (inactive)
CS(=O)(=O)NCc1nnc(SCC(=O)NC2CCCCC2)n1-c1ccc(F)cc1 | 98.5% | 100% (inactive) | 98.5% (inactive) | 102% (inactive) | 97.6% (inactive) | 9.24% (inactive) | 88.4% | 97.6% | -6.18% (inactive) | 12.3% (inactive)
Cc1nnc(NC(=O)CSc2nnc(-c3ccc(S(=O)(=O)N4CCCC4)cc3)n2C)s1 | 93% | 88.5% (inactive) | 93% (inactive) | 104% (inactive) | 99% (inactive) | 6.45% (inactive) | 92.6% | 99% | -2.8% (inactive) | -2.1% (inactive)
Cc1ccc2occ(CN3CCN(c4ccccc4)CC3)c(=O)c2c1 | 104% | 104% (inactive) | 104% (inactive) | 89% (inactive) | 87.5% (inactive) | -6.67% (inactive) | 94.2% | 87.5% | -1.04% (inactive) | -3.77% (inactive)
O=C(Cn1cnc2c(nnn2-c2ccc(F)cc2)c1=O)NCc1ccco1 | 97% | 74% (inactive) | 97% (inactive) | 97.1% (inactive) | 84.8% (inactive) | -0.975% (inactive) | 85.7% | 84.8% | -0.39% (inactive) | -2.73% (inactive)
O=C1c2cccnc2C(O)N1Cc1ccc(F)cc1 (stereo not given) | 104% | 88% (inactive) | 104% (inactive) | 88.8% (inactive) | 102% (inactive) | 3.87% (inactive) | 97.7% | 102% | -4.53% (inactive) | 2.95% (inactive)
CCCS(=O)(=O)C(=C1Nc2ccccc2N1)S(=O)(=O)CCC | 105% | 97.5% (inactive) | 105% (inactive) | 93.4% (inactive) | 103% (inactive) | 12.9% (inactive) | 89.8% | 103% | -5.68% (inactive) | 4.13% (inactive)
Cc1ccc(S(=O)(=O)CCC(=O)Nc2ccc3c(c2)OCO3)cc1 | 96.5% | 84.5% (inactive) | 96.5% (inactive) | 92.5% (inactive) | 81.3% (inactive) | -10.8% (inactive) | 92.1% | 81.3% | 0.95% (inactive) | -2.22% (inactive)
